Source: ChEMBL document CHEMBL4706624, “Synthesis and evaluation of new quinazoline-benzimidazole hybrids as potent anti-microbial agents against multidrug resistant Staphylococcus aureus and Mycobacterium tuberculosis” (Eur J Med Chem, 2021)
Values after ≈ are worked out from the molar mass of the structure shown.

How the values were obtained:
Escherichia coli = assay: Antibacterial activity against Escherichia coli ATCC 25922 measured after 16 to 18 hrs; format: functional; conditions: time 16-18 hrs
Procedure, shortened: (§1)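 Broth microdilution MIC. Strains grown on MHA; a single colony was grown overnight in CA-MHB at 37 °C with shaking for 18–24 h. Cultures were diluted by OD600 to ~10⁶ cfu/mL and exposed to compound at […]. Plates were incubated at 37 °C for 16-18 h. MIC = lowest concentration with no visible growth. Levofloxacin was the reference. Three independent runs, each in duplicate.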

Staphylococcus aureus [1] = assay: Antibacterial activity against Staphylococcus aureus ATCC 29213 measured after 16 to 18 hrs; format: functional; conditions: time 16-18 hrs; procedure, shortened: as §1
Klebsiella pneumoniae = assay: Antibacterial activity against Klebsiella pneumoniae BAA-1705 measured after 16 to 18 hrs; format: functional; conditions: ATCC BAA-1705, time 16-18 hrs; procedure, shortened: as §1
Acinetobacter baumannii = assay: Antibacterial activity against Acinetobacter baumannii BAA1605 measured after 16 to 18 hrs; format: functional; conditions: time 16-18 hrs; procedure, shortened: as §1
Pseudomonas aeruginosa = assay: Antibacterial activity against Pseudomonas aeruginosa ATCC 27853 measured after 16 to 18 hrs; format: functional; conditions: time 16-18 hrs; procedure, shortened: as §1
[2] = test system: Mycobacterium tuberculosis; assay: Antitubercular activity against Mycobacterium tuberculosis H37Rv ATCC 27294 measured after 7 days by broth microdilution method; format: functional; conditions: H37Rv ATCC 27294, 168 h, time 7 day
Procedure, shortened: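 H37Rv in Middlebrook 7H9 with 10% ADC, 0.2% glycerol, 0.05% Tween-80. Inoculum ~10⁶ cfu/mL set by OD600. Twofold serial dilutions, 0.0064–0.00005 g/100 mL. Incubated at 37 °C for 7 days, then Presto blue resazurin read-out. MIC = lowest concentration inhibiting visible growth. Triplicate runs, each in duplicate.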

[3] = test system: Mycobacteroides abscessus; assay: Antimycobacterial activity against Mycobacterium abscessus ATCC 19977 by broth microdilution method; format: functional
Procedure, shortened: (§2)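 Broth microdilution MIC in Middlebrook 7H9 with 10% ADC-Tween-80 (BSA, dextrose, 0.2% glycerol, 0.05% Tween-80). Inoculum ~10⁶ cfu/mL set by OD600. Compounds were twofold serially diluted, 0.0064–0.00005 g/100 mL (DMSO stocks). Presto blue resazurin dye was used as read-out. MIC = lowest concentration inhibiting visible growth. Triplicate runs, each in duplicate.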

[4] = test system: Mycolicibacterium fortuitum; assay: Antimycobacterial activity against Mycobacterium fortuitum ATCC 6841 by broth microdilution method; format: functional; procedure, shortened: as §2
Mycobacteroides chelonae = assay: Antimycobacterial activity against Mycobacterium chelonae ATCC 35752 by broth microdilution method; format: functional; procedure, shortened: as §2
[5] = Cytotoxicity against African green monkey Vero cells assessed as reduction in cell viability measured after 72 hrs by MTT assay; format: cell-based; conditions: chlorocebus sabaeus
Procedure, shortened: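 Vero cells (ATCC CCL-81), ~10³ cells/well, held 24 h at 37 °C in 5% CO₂. Compound at 100–5 mg/L for 72 h. MTT was added for 4 h, formazan dissolved in DMSO, OD read at 540 nm. CC50 = concentration giving 50% viability reduction. Doxorubicin was the positive control. Triplicate.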

[6] = Selectivity index, ratio of CC50 for cytotoxicity against African green monkey Vero cells to MIC for antibacterial activity against Staphylococcus aureus ATCC 29213; format: toxicity, cell-based; conditions: read-out: Selectivity Index
Procedure, shortened: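 SI = Vero CC50 (MTT, 72 h) divided by MIC against S. aureus ATCC 29213 (CA-MHB broth microdilution, 16-18 h, 37 °C).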

Staphylococcus aureus [7] = assay: Antibacterial activity against methicillin-sensitive Staphylococcus aureus ATCC 29213 measured after 16 to 18 hrs; format: functional; conditions: time 16-18 hrs; procedure, shortened: as §1
Staphylococcus aureus [8] = assay: Antibacterial activity against methicillin-resistant Staphylococcus aureus NR100 measured after 16 to 18 hrs; format: functional; conditions: time 16-18 hrs; procedure, shortened: as §1
Staphylococcus aureus [9] = assay: Antibacterial activity against methicillin-resistant Staphylococcus aureus NR119 measured after 16 to 18 hrs; format: functional; conditions: time 16-18 hrs; procedure, shortened: as §1
Staphylococcus aureus [10] = assay: Antibacterial activity against methicillin-resistant Staphylococcus aureus NR10129 measured after 16 to 18 hrs; format: functional; conditions: time 16-18 hrs; procedure, shortened: as §1
Staphylococcus aureus [11] = assay: Antibacterial activity against methicillin-resistant Staphylococcus aureus NR10198 measured after 16 to 18 hrs; format: functional; conditions: time 16-18 hrs; procedure, shortened: as §1
Staphylococcus aureus [12] = assay: Antibacterial activity against methicillin-resistant Staphylococcus aureus NR10192 measured after 16 to 18 hrs; format: functional; conditions: time 16-18 hrs; procedure, shortened: as §1
Staphylococcus aureus [13] = assay: Antibacterial activity against methicillin-resistant Staphylococcus aureus NR10186 measured after 16 to 18 hrs; format: functional; conditions: time 16-18 hrs; procedure, shortened: as §1
Staphylococcus aureus [14] = assay: Antibacterial activity against methicillin-resistant Staphylococcus aureus NR10193 measured after 16 to 18 hrs; format: functional; conditions: time 16-18 hrs; procedure, shortened: as §1
Staphylococcus aureus [15] = assay: Antibacterial activity against methicillin-resistant Staphylococcus aureus NR10194 measured after 16 to 18 hrs; format: functional; conditions: time 16-18 hrs; procedure, shortened: as §1
Staphylococcus aureus [16] = assay: Antibacterial activity against methicillin-resistant Staphylococcus aureus NR10191 measured after 16 to 18 hrs; format: functional; conditions: time 16-18 hrs; procedure, shortened: as §1
Staphylococcus aureus [17] = assay: Antibacterial activity against vancomycin-resistant Staphylococcus aureus VRS1 measured after 16 to 18 hrs; format: functional; conditions: time 16-18 hrs; procedure, shortened: as §1
Staphylococcus aureus [18] = assay: Antibacterial activity against vancomycin-resistant Staphylococcus aureus VRS4 measured after 16 to 18 hrs; format: functional; conditions: time 16-18 hrs; procedure, shortened: as §1
Staphylococcus aureus [19] = assay: Antibacterial activity against vancomycin-resistant Staphylococcus aureus VRS12 measured after 16 to 18 hrs; format: functional; conditions: time 16-18 hrs; procedure, shortened: as §1

SMILES	MIC (Escherichia coli) [µg/mL]	MIC (Staphylococcus aureus [1]) [µg/mL]	MIC (Klebsiella pneumoniae) [µg/mL]	MIC (Acinetobacter baumannii) [µg/mL]	MIC (Pseudomonas aeruginosa) [µg/mL]	MIC [2] [µg/mL]	MIC [3] [µg/mL]	MIC [4] [µg/mL]	MIC (Mycobacteroides chelonae) [µg/mL]	CC50 at 72 h [5] [µg/mL]	selectivity ratio [6]	other results
O=C(Nc1ccc2nc(-c3cnc4c(Cl)cccc4c3)[nH]c2c1)c1ccc(Nc2nc(-c3ccccc3)nc3ccccc23)cc1	> 64	> 64	> 64	> 64	> 64	16 (≈ 25.9 µM)	> 64	> 64	> 64	> 100	> 6.25	
O=[N+]([O-])c1ccc2[nH]c(-c3ccc(Nc4nc(-c5ccccc5)nc5ccccc45)cc3)nc2c1	> 64	> 64	> 64	> 64	> 64	8 (≈ 17.4 µM)	> 64	> 64	> 64	100 (≈ 218 µM)	12.5	
COc1cccc(OC)c1C(=O)N[C@@H]1C(=O)N2[C@@H]1SC(C)(C)[C@@H]2C(=O)O [METHICILLIN]												MIC (Staphylococcus aureus [7]): 1 µg/mL (≈ 2.63 µM); MIC (Staphylococcus aureus [8]): > 64 µg/mL; MIC (Staphylococcus aureus [9]): > 64 µg/mL; MIC (Staphylococcus aureus [10]): > 64 µg/mL; MIC (Staphylococcus aureus [11]): > 64 µg/mL; MIC (Staphylococcus aureus [12]): > 64 µg/mL; MIC (Staphylococcus aureus [13]): > 64 µg/mL; MIC (Staphylococcus aureus [14]): > 64 µg/mL; MIC (Staphylococcus aureus [15]): 32 µg/mL (≈ 84.1 µM); MIC (Staphylococcus aureus [16]): > 64 µg/mL; MIC (Staphylococcus aureus [17]): > 64 µg/mL; MIC (Staphylococcus aureus [18]): > 64 µg/mL; MIC (Staphylococcus aureus [19]): > 64 µg/mL
CCCCCCCCCC(=O)N[C@@H](Cc1c[nH]c2ccccc12)C(=O)N[C@H](CC(N)=O)C(=O)N[C@@H](CC(=O)O)C(=O)N[C@@H]1C(=O)NCC(=O)N[C@@H](CCCN)C(=O)N[C@@H](CC(=O)O)C(=O)N[C@H](C)C(=O)N[C@@H](CC(=O)O)C(=O)NCC(=O)N[C@H](CO)C(=O)N[C@@H]([C@H](C)CC(=O)O)C(=O)N[C@@H](CC(=O)c2ccccc2N)C(=O)O[C@@H]1C												MIC (Staphylococcus aureus [7]): 1 µg/mL (≈ 0.617 µM); MIC (Staphylococcus aureus [8]): 1 µg/mL (≈ 0.617 µM); MIC (Staphylococcus aureus [9]): 1 µg/mL (≈ 0.617 µM); MIC (Staphylococcus aureus [10]): 0.5 µg/mL (≈ 0.309 µM); MIC (Staphylococcus aureus [11]): 0.5 µg/mL (≈ 0.309 µM); MIC (Staphylococcus aureus [12]): 1 µg/mL (≈ 0.617 µM); MIC (Staphylococcus aureus [13]): 0.5 µg/mL (≈ 0.309 µM); MIC (Staphylococcus aureus [14]): 1 µg/mL (≈ 0.617 µM); MIC (Staphylococcus aureus [15]): 0.5 µg/mL (≈ 0.309 µM); MIC (Staphylococcus aureus [16]): 1 µg/mL (≈ 0.617 µM); MIC (Staphylococcus aureus [17]): 1 µg/mL (≈ 0.617 µM); MIC (Staphylococcus aureus [18]): 0.5 µg/mL (≈ 0.309 µM); MIC (Staphylococcus aureus [19]): 0.5 µg/mL (≈ 0.309 µM)
O=C(Nc1ccc2nc(C(F)(F)F)[nH]c2c1)c1ccc(Nc2nc(-c3ccccc3)nc3ccccc23)cc1	> 64	32 (≈ 61 µM)	> 64	> 64	> 64	64 (≈ 122 µM)	> 64	> 64	> 64			
Brc1ccc2[nH]c(-c3ccc(Nc4nc(-c5ccccc5)nc5ccccc45)cc3)nc2c1	> 64	> 64	> 64	> 64	> 64							
C[C@H]1COc2c(N3CCN(C)CC3)c(F)cc3c(=O)c(C(=O)O)cn1c23.C[C@H]1COc2c(N3CCN(C)CC3)c(F)cc3c(=O)c(C(=O)O)cn1c23.O [LEVOFLOXACIN]	0.125	0.015	64		0.5		1	0.03	0.03			MIC (Staphylococcus aureus [7]): 0.125 µg/mL; MIC (Staphylococcus aureus [8]): 0.25 µg/mL; MIC (Staphylococcus aureus [9]): 16 µg/mL; MIC (Staphylococcus aureus [10]): 0.25 µg/mL; MIC (Staphylococcus aureus [11]): 8 µg/mL; MIC (Staphylococcus aureus [12]): 16 µg/mL; MIC (Staphylococcus aureus [13]): 8 µg/mL; MIC (Staphylococcus aureus [14]): 32 µg/mL; MIC (Staphylococcus aureus [15]): 0.125 µg/mL; MIC (Staphylococcus aureus [16]): 32 µg/mL; MIC (Staphylococcus aureus [17]): 32 µg/mL; MIC (Staphylococcus aureus [18]): > 64 µg/mL; MIC (Staphylococcus aureus [19]): 32 µg/mL
O=C(Nc1ccc2nc(-c3ccc(Br)cc3F)[nH]c2c1)c1ccc(Nc2nc(-c3ccccc3)nc3ccccc23)cc1	> 64	64 (≈ 102 µM)	> 64	> 64	> 64	> 64	> 64	> 64	> 64			
COc1ccc(-c2nc(Nc3ccc(-c4nc5cc(Cl)ccc5[nH]4)cc3)c3ccccc3n2)cc1OC	> 64	16 (≈ 31.5 µM)	> 64	> 64	> 64	32 (≈ 63 µM)	> 64	> 64	> 64	> 100	> 6.25	
Fc1ccc2[nH]c(-c3ccc(Nc4nc(-c5ccccc5)nc5ccccc45)cc3)nc2c1	> 64	4 (≈ 9.27 µM)	> 64	> 64	> 64	> 64	> 64	> 64	32 (≈ 74.2 µM)	40 (≈ 92.7 µM)	10	
O=C(Nc1ccc2nc(-c3ccc4ccccc4c3)[nH]c2c1)c1ccc(Nc2nc(-c3ccccc3)nc3ccccc23)cc1	> 64	> 64	> 64	> 64	> 64	64 (≈ 110 µM)	> 64	> 64	> 64			
